# Experimental data as given in ChEMBL document CHEMBL1221214, “Cytosporone B is an agonist for nuclear orphan receptor Nur77” (Nat Chem Biol, 2008).
# The source made the active and inactive calls. No cut-off for these calls is given here.
# Columns and labels:
# [1] = target: Nuclear receptor subfamily 4immunitygroup A member 1 (Homo sapiens, UniProt P22736, Y453A); test: Binding affinity to Nur77 Y453A mutant expressed in human BGC823 cells; type: cell-based, BGC-823
# [2] = test system: Mycobacterium tuberculosis; test: Antimicrobial activity against Mycobacterium tuberculosis; type: functional, organism-based
# Saccharomyces cerevisiae = test: Antimicrobial activity against Saccharomyces cerevisiae; type: functional, organism-based
# [3] = target: T1, Nuclear receptor subfamily 4immunitygroup A member 1 (Homo sapiens, UniProt P22736); test: Binding affinity to nuclear orphan receptor Nur77 assessed as conformational change in receptor by CD spectroscopic
# T1 sequence (P22736 whole entry): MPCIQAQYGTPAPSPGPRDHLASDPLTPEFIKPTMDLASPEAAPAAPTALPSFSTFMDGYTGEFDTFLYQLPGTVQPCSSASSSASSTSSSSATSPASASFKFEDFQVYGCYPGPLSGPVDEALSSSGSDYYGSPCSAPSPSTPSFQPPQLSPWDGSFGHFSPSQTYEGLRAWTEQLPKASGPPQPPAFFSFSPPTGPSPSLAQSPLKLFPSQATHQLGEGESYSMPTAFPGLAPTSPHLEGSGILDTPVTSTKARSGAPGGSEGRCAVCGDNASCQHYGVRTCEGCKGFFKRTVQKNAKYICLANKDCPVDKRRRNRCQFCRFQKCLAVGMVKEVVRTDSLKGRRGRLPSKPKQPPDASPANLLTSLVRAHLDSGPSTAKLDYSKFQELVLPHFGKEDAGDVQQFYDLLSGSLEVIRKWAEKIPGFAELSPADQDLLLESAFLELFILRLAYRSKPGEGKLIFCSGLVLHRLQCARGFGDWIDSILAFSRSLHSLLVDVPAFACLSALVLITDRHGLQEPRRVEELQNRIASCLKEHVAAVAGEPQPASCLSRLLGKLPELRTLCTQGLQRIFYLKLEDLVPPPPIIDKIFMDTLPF
# Staphylococcus aureus = test: Antimicrobial activity against Staphylococcus aureus; type: functional, organism-based
# [4] = target: T1, Nuclear receptor subfamily 4immunitygroup A member 1; test: Binding affinity to GST-tagged nuclear orphan receptor Nur77 at 25 degC by fluorescence quenching analysis
# Method in brief: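 GST-Nur77 intrinsic fluorescence (emission maximum 336 nm) monitored while increasing Csn-B amounts were added; inner-filter contribution estimated with GST alone and subtracted to give corrected quenching curves.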
# BGC-823 = test: Induction of mitochondria translocation of Nur77 from nucleus in human BGC823 cells transfected with GFP-Nur77 pretreated with 1 ng/ml leptomycin B at 5 ug/ml after 12 hrs using […] by confocal microscope; type: functional, cell-based
# Chain of Nuclear receptor subfamily 4immunitygroup A member 1 (Homo sapiens, UniProt P22736, Y453A) (P22736 whole entry Y453A): as the sequence (P22736 whole entry) above, with Y453A counted along it
smiles,measurement,setting,value
CC1=C(/C=C/C(C)=C\C=C\C(C)=C\C(=O)O)C(C)(C)CCC1 [ALITRETINOIN],Kd,[1],810 nM
CCCCCCCC1OC(=O)Cc2cc(O)cc(O)c21 (configuration not stated) [CYTOSPORONE C],IC50,[2],62.5 µg/mL
same,IC50,Saccharomyces cerevisiae,12.5 µg/mL
same,Activity,[3],inactive
same,IC50,Staphylococcus aureus,50 µg/mL
same,Activity,[4],inactive
same,Activity,BGC-823,inactive
